# From ChEMBL document CHEMBL5724801, “EUbOPEN Chemogenomics Library - Multiplex” (2024)
# “And” between values parts separate entries of the source, which are not always exact repeats. Identical values can stand only once.
# Test system: HEK-293T
# Experiment: Multiplex assay against HEK293T
# Type: toxicity, cell-based
# Details: human
# In short: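 Phenotypes for tubulin, mitochondrial mass and membrane permeability are expressed as per cents of healthy-nucleus cells. Cells were stained live at seeding with Hoechst33342, BioTracker Green Microtubule Cytoskeleton Dye, MitoTracker Red and Annexin V Alexa Fluor 680, then imaged after compound addition on a CQ1 microscope at 37°C and 5% CO2. Machine-learning gating in CellPathfinder separated Hoechst high-intensity objects from normal cells, divided normal cells by nuclear state (healthy, pyknosed, fragmented) and divided pyknosed cells into mitotic or apoptotic.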
# [1] = 12 h, 1 µM, compound concentration 1 uM
# [2] = 12 h, 10 µM, compound concentration 10 uM
# [3] = 24 h, 1 µM, compound concentration 1 uM
# [4] = 24 h, 10 µM, compound concentration 10 uM
# [5] = 48 h, 1 µM, compound concentration 1 uM
# [6] = 48 h, 10 µM, compound concentration 10 uM
compound,measurement,setting,value
CCOC(=O)c1c(/C(C#N)=C\N)c2ccc(Cl)c(Cl)c2n1C,Population Apoptotic (%),[1],10.92% and 11.11%
same,Population Fragmented Nuclei (%),[1],1.47% and 6.57%
same,Population Healthy Nuclei (%),[1],63.42% and 21.17%
same,Population Hoechst High Intensity Objects (%),[1],0.59% and 0%
same,Population Membrane Permeable-Phenotype (%),[1],0.47% and 0%
same,Population Mitochondria Different-Phenotype (%),[1],35.81% and 27.59%
same,Population Mitotic Cells (%),[1],89.08% and 88.89%
same,Population Normal (%),[1],99.41% and 100%
same,Population Pyknosed Nuclei (%),[1],35.1% and 72.26%
same,Total Cell Count,[1],341 and 137
same,Population Apoptotic (%),[2],10.34% and 8.77%
same,Population Fragmented Nuclei (%),[2],2.88% and 1.83%
same,Population Healthy Nuclei (%),[2],59.94% and 28.66%
same,Population Hoechst High Intensity Objects (%),[2],0.64% and 0%
same,Population Membrane Permeable-Phenotype (%),[2],0.53% and 0%
same,Population Mitochondria Different-Phenotype (%),[2],26.74% and 19.15%
same,Population Mitotic Cells (%),[2],89.66% and 91.23%
same,Population Normal (%),[2],99.36% and 100%
same,Population Pyknosed Nuclei (%),[2],37.18% and 69.51%
same,Total Cell Count,[2],314 and 164
same,Population Apoptotic (%),[3],15.32% and 13.98%
same,Population Fragmented Nuclei (%),[3],1.11% and 3.87%
same,Population Healthy Nuclei (%),[3],78.41% and 36.13%
same,Population Hoechst High Intensity Objects (%),[3],0.18% and 0%
same,Population Membrane Permeable-Phenotype (%),[3],1.18% and 0%
same,Population Mitochondria Different-Phenotype (%),[3],15.29% and 16.07%
same,Population Mitotic Cells (%),[3],84.68% and 86.02%
same,Population Normal (%),[3],99.82% and 100%
same,Population Pyknosed Nuclei (%),[3],20.48% and 60%
same,Population Tubulin-Different-Phenotype (%),[3],5.88% and 5.36%
same,Population Apoptotic (%),[4],10.47% and 16.46%
same,Population Fragmented Nuclei (%),[4],1.69% and 1.2%
same,Population Healthy Nuclei (%),[4],80.17% and 51.2%
same,Population Hoechst High Intensity Objects (%),[4],0%
same,Population Membrane Permeable-Phenotype (%),[4],1.05% and 1.18%
same,Population Mitochondria Different-Phenotype (%),[4],14.21% and 7.06%
same,Population Mitotic Cells (%),[4],89.53% and 83.54%
same,Population Normal (%),[4],100%
same,Population Pyknosed Nuclei (%),[4],18.14% and 47.59%
same,Population Tubulin-Different-Phenotype (%),[4],7.11% and 4.71%
same,Total Cell Count,[4],474 and 166
same,Population Apoptotic (%),[5],7.43% and 15.94%
same,Population Fragmented Nuclei (%),[5],4.65% and 2.55%
same,Population Healthy Nuclei (%),[5],86.28% and 72.26%
same,Population Hoechst High Intensity Objects (%),[5],0%
same,Population Membrane Permeable-Phenotype (%),[5],4.76% and 3.03%
same,Population Mitochondria Different-Phenotype (%),[5],8.8% and 13.13%
same,Population Mitotic Cells (%),[5],92.57% and 84.06%
same,Population Normal (%),[5],100%
same,Population Pyknosed Nuclei (%),[5],9.06% and 25.18%
same,Population Apoptotic (%),[6],9.24% and 19.3%
same,Population Fragmented Nuclei (%),[6],4.82% and 1.55%
same,Population Healthy Nuclei (%),[6],85.93% and 80.75%
same,Population Hoechst High Intensity Objects (%),[6],0% and 0.92%
same,Population Membrane Permeable-Phenotype (%),[6],5.88% and 2.31%
same,Population Mitochondria Different-Phenotype (%),[6],11.04% and 11.15%
same,Population Mitotic Cells (%),[6],90.76% and 80.7%
same,Population Normal (%),[6],100% and 99.08%
same,Population Pyknosed Nuclei (%),[6],9.25% and 17.7%
CCCCCN1C(=O)C2(COc3cc4c(cc32)OCO4)c2ccccc21 (stereo not drawn),Population Apoptotic (%),[1],10.57% and 8.94%
same,Population Fragmented Nuclei (%),[1],1.96% and 2%
same,Population Hoechst High Intensity Objects (%),[1],0%
same,Population Membrane Permeable-Phenotype (%),[1],0%
same,Population Mitotic Cells (%),[1],89.43% and 91.06%
same,Population Normal (%),[1],100%
same,Population Pyknosed Nuclei (%),[1],40.2% and 82%
same,Total Cell Count,[1],306 and 150
same,Population Apoptotic (%),[2],8.79% and 6.67%
same,Population Fragmented Nuclei (%),[2],0.63% and 1.94%
same,Population Hoechst High Intensity Objects (%),[2],0.31% and 0%
same,Population Membrane Permeable-Phenotype (%),[2],1.48% and 0%
same,Population Mitochondria Different-Phenotype (%),[2],29.63% and 35.29%
same,Population Mitotic Cells (%),[2],91.21% and 93.33%
same,Population Normal (%),[2],99.69% and 100%
same,Population Pyknosed Nuclei (%),[2],57.05% and 87.1%
same,Total Cell Count,[2],320 and 155
same,Population Apoptotic (%),[3],13.4% and 12.71%
same,Population Fragmented Nuclei (%),[3],1.54% and 2.04%
same,Population Healthy Nuclei (%),[3],79.73% and 37.76%
same,Population Hoechst High Intensity Objects (%),[3],0% and 0.51%
same,Population Membrane Permeable-Phenotype (%),[3],1.21% and 2.7%
same,Population Mitochondria Different-Phenotype (%),[3],16.46% and 10.81%
same,Population Mitotic Cells (%),[3],86.6% and 87.29%
same,Population Normal (%),[3],100% and 99.49%
same,Population Tubulin-Different-Phenotype (%),[3],11.86% and 4.05%
same,Total Cell Count,[3],518 and 197
same,Population Apoptotic (%),[4],19.31% and 11.94%
same,Population Fragmented Nuclei (%),[4],1.12% and 2.34%
same,Population Hoechst High Intensity Objects (%),[4],0.22% and 0%
same,Population Membrane Permeable-Phenotype (%),[4],1.34% and 0%
same,Population Mitochondria Different-Phenotype (%),[4],25.5% and 21.21%
same,Population Mitotic Cells (%),[4],80.69% and 88.06%
same,Population Normal (%),[4],99.78% and 100%
same,Population Pyknosed Nuclei (%),[4],32.37% and 78.36%
same,Population Tubulin-Different-Phenotype (%),[4],30.2% and 15.15%
same,Total Cell Count,[4],449 and 171
same,Population Apoptotic (%),[5],9.4% and 23.88%
same,Population Fragmented Nuclei (%),[5],2.17% and 2.27%
same,Population Healthy Nuclei (%),[5],88.04% and 75.97%
same,Population Hoechst High Intensity Objects (%),[5],0% and 0.65%
same,Population Membrane Permeable-Phenotype (%),[5],4.37% and 2.99%
same,Population Mitochondria Different-Phenotype (%),[5],13.77% and 12.82%
same,Population Mitotic Cells (%),[5],90.6% and 76.12%
same,Population Normal (%),[5],100% and 99.35%
same,Population Pyknosed Nuclei (%),[5],9.78% and 21.75%
same,Population Fragmented Nuclei (%),[6],2.44% and 0.93%
same,Population Healthy Nuclei (%),[6],80.51% and 57.41%
same,Population Hoechst High Intensity Objects (%),[6],0%
same,Population Membrane Permeable-Phenotype (%),[6],5.04% and 0%
same,Population Mitochondria Different-Phenotype (%),[6],42.8% and 31.45%
same,Population Mitotic Cells (%),[6],93.2% and 75.56%
same,Population Normal (%),[6],100%
same,Population Pyknosed Nuclei (%),[6],17.05% and 41.67%
